Reference: ChEMBL document CHEMBL4513216, “Probing the Open Global Health Chemical Diversity Library for Multistage-Active Starting Points for Next-Generation Antimalarials” (ACS Infect Dis, 2020)

Test: Toxicity liver stage against HepG2, at 10uM
Format: cell-based
Parameters: test concentration 10 uM, cell line HepG2-A16-CD81EGFP
Conditions: human, HepG2-A16-CD81EGFP cells; read-out: INHIBITION
Summary of the method: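 Uninfected HepG2-A16-CD81EGFP cells, 3 × 10^3 per well, 1536-well, plated on prespotted compound at 10 μM final, parasite-free screening media added to match infected plates; puromycin 10 μM positive, DMSO 0.5% negative; run in parallel with 48 h PbLuc assay at 37 °C, 5% CO2; viability by CellTiter-Glo luminescence, normalized to controls.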

Structure (SMILES)	cytotoxicity at 10 µM [%]
CSCC[C@H](NC(=O)CCn1ccc2c(Br)cccc21)C(=O)O	0.633
CC(C)CCNC(=O)CNC(=O)N1CCc2c([nH]c3ccc(Cl)cc23)C1	6.73
C[C@@H](O)CNC(=O)CCc1nc2cccnc2[nH]1	-6.9
CN(C)CC(=O)N1CC2(CCN(Cc3ccccc3)C2)C1	5.62
COCCC1COC2(CCN(C(=O)C3CCCCC3)CC2)C1 (centres undefined)	7.4
O=S(=O)(C1CC1)N1CCO[C@H]2[C@H](OCC3CC3)CC[C@@H]21	5.61
CCOCC1CN(C(=O)c2ccnnc2)Cc2cnn(C)c21 (centres undefined)	7.07
CCOCC1CN(C(=O)c2cccnc2)Cc2cnn(C)c21 (centres undefined)	-1.28
CNC(=O)N1CC[C@@H]2CN(Cc3cccc(Cl)c3)S(=O)(=O)[C@@H]2CC1	0.748
CC(=O)N1CCN(C(=O)NC(C)C)CC2(CNC(=O)C2)C1 (centres undefined)	-1.63
COCCN1C(=O)CC(N2CCN(c3ccc(F)cc3)CC2)C1=O (centres undefined)	-9.26
CC1CCCCN1C(=O)COCc1nc(-c2ccncc2)no1 (centres undefined)	1.79
CN(C1CCCN(c2ccccn2)C1)S(C)(=O)=O (centres undefined)	1.07
CN1CCN(CC2(O)CCCN(C(=O)Cc3cccc(O)c3)CC2)CC1 (centres undefined)	-4.86
O=C(NCCNC1CCCCC1)c1cccs1	-12.7
CCS(=O)(=O)N1C[C@H]2CC[C@](O)(c3ccc(C)cc3)[C@H]2C1	-23.2
CN(C(=O)c1ccon1)[C@@H]1CCC[C@@H](Oc2ccccc2)[C@@H]1O	-17.5
C[C@@H]1C[C@H](C(F)(F)F)n2nc(C3CCN(S(=O)(=O)N(C)C)CC3)cc2N1	-17.9
Cc1cc(CCC(N)=O)cc(C2CCCN2Cc2ccnn2C)n1 (centres undefined)	-19.8
CCC(NC(=O)NC1CCN(S(C)(=O)=O)CC1)c1cccs1 (centres undefined)	-11.6
CC(NS(=O)(=O)N(C)C(C)C)C(=O)N(C)C (centres undefined)	7.95
CCN(Cc1cccnc1)C1CCN(c2ccccc2)C1=O (centres undefined)	-0.483
Cc1n[nH]c(C)c1CNCC(O)c1ccc(F)c(F)c1 (centres undefined)	4.32
O=C(Cc1ccc(Br)s1)NCC(=O)Nc1cn[nH]c1	2.06
O=C(CN1CCN(c2ncnc3cccc(F)c23)CC1)N1CCCC1	3.65
CC1(NC(=O)CNC(=O)C(C)(C)C)CCc2ccccc2C1 (centres undefined)	-3.67
Cc1n[nH]c(C)c1CCC(=O)NC1CCCN(c2ccccc2F)C1 (centres undefined)	-13.7

Structure (SMILES)	cytotoxicity at 10 µM [%]
CC(C)CN1CC(C(=O)NCCc2ccc(OC(F)F)cc2)CC1=O (centres undefined)	5.04
Cc1cc(CNC(=O)NC(C)c2ccccc2)no1 (centres undefined)	10.4
CC(C)(C)Cc1noc2ncc(C(=O)N3CCCSCC3)cc12	-20.5
COc1ccc(C)cc1-c1csc(Cn2ccc(=O)[nH]c2=O)n1	4.16
Cc1ccc(S(=O)(=O)CCC(=O)NCc2nnc3n2CCC3)cc1	3.55
CCn1c(CN(C)Cc2cnc(C)s2)nc2cc(F)ccc21	-31.9
CC(C)N(CC(N)=O)Cc1cccc(C(F)(F)F)c1	0.292
O=C(CCc1ccco1)Nc1cccc(S(=O)(=O)C(F)F)c1	-42.5
CCCS(=O)(=O)NCCc1ncc(C)s1	-9.31
CC(NC(=O)C1=NN(C)C(=O)CC1)c1ccc(F)cc1F (centres undefined)	-4.4
O=C(NCc1n[nH]c2c1CCCCC2)c1cnn2c1CCCC2	13.6
NC(=O)[C@H]1CCCN1C(=O)c1csc(-c2ccc(C(F)(F)F)cc2)n1	-0.187
CCc1ccc(CN(Cc2ccccc2)CC(C)CO)nc1 (centres undefined)	9.11
Cc1ccc(CN2CCNC(C(=O)NC3CC3)C2)cc1C (centres undefined)	-3.41
CC(C)NC(=O)[C@@H]1C[C@@H](N)CN1C(=O)CCSCc1ccccc1	0.719
Nc1nccc(N2C[C@@H](CN3CCCCC3)[C@@H](CO)C2)n1	-2.16
COCCn1c(CN2CCCCO2)cnc1S(=O)(=O)CC1CCCCC1	-6.58
CCNC(=O)[C@@H]1C[C@@H](NC(=O)c2cccnc2O)CN1Cc1ccsc1	-5.39
Cc1cc(C)n(CC2CN(CC(=O)NC3(C#N)CCCC3)CCO2)n1 (centres undefined)	-2.49
COc1c(C)cnc(CN2CCC(N(C)C(=O)C3CC3)CC2)c1C	-2.74
Cc1nn(C)c(C)c1C1COCCN1C(=O)c1cc(F)ccc1F (centres undefined)	3.38
O=C(O)c1c[nH]c2cc(NS(=O)(=O)c3ccc(Cl)cc3F)ccc12	-1.2
Cc1n[nH]c(C)c1C1COCCN1C(=O)c1n[nH]c2ccccc12 (centres undefined)	-3.63
CN(C)C(=O)CN1CCN(C(=O)c2cnn(-c3ccccc3Cl)c2)CC1	-3.67
CCOc1ncccc1NC(=O)NC1CCCN(S(C)(=O)=O)C1 (centres undefined)	-3.62
COc1ccc(CC(=O)N2CCCCC2Cn2cc(C)cn2)cc1F (centres undefined)	-14.1
COc1c(C2CCCN2C(=O)c2ccc3[nH]cnc3c2)c(C)nn1C (centres undefined)	-8.04

Structure (SMILES)	cytotoxicity at 10 µM [%]
Cc1oc(-c2ccco2)nc1CC(=O)N1CCN(CC(C)O)CC1 (centres undefined)	-11.4
Cc1nc(CN2CCCC(N(C)Cc3cnc(C)s3)C2)no1 (centres undefined)	2.76
O=C(Cc1cccc(F)c1)NCCNCc1cccc(O)c1	-9.5
O=C(NCCc1ccccn1)C1=NN(c2ccccc2)C(=O)CN1	-1.96
CCn1cnnc1C1CCN(C(=O)c2ccc(Cl)s2)CC1	-12.2
O=C(c1n[nH]c2ccccc12)N1CCCC1c1noc(C2CC2)n1 (centres undefined)	-10.8
CCOc1ccccc1-c1noc(CN2CC(n3cccn3)C2)n1	-2.79
CC(=O)NCC(=O)N1CCc2c(CNc3ncccn3)cncc2C1	1.59
Cc1cc(CN2C[C@@H]3COC[C@]3(CNC(=O)c3ccsc3)C2)no1	1.41
O=C(NCC1CC1)[C@H]1C[C@@H]2[C@@H](C1)OCCN2Cc1cccnc1	4.09
CCN1C(=O)C2(CCN(CCN(C)C)CC2)c2ccccc21	-112
CN(C)CCOCC1CN(Cc2ccccn2)Cc2nnn(C)c21 (centres undefined)	5.5
O=C(c1ncccn1)N1CCC[C@]2(C[C@@H](Oc3ncccc3F)CO2)C1	-4.28
c1ccc(CN2CC[C@@H]3[C@@H](CO[C@@H]3CNc3ncccn3)C2)nc1	-4.09
O=C(NCC1CC1)C1CN(Cc2ccncc2)Cc2ccnn2C1 (centres undefined)	-0.902
CCc1ccc(CN2CCCn3c(nc(Cn4ccnc4)cc3=O)C2)o1	4.29
CN1CCC2(CCCN(c3nccc(C(F)(F)F)n3)C2)CC1	4.14
CCn1ncc2c1C(COC)CN(Cc1ccc(F)cc1)C2 (centres undefined)	12.4
O=C(N1CCOCC1)N1CCc2ncnc(NC3CCC3)c2CC1	-1.92
CC(=O)N1CC(=O)N(c2ccsc2)CC12CCN(Cc1ccccn1)C2 (centres undefined)	13
Cc1csc(CN2C[C@@H]3COC[C@]3(COCC(=O)N(C)C)C2)n1	0.851
Cc1ccc(O[C@@H]2C[C@H]3CN(C(=O)c4cccnc4)CCN3C2)cc1	1.06
COc1ncccc1CN1C[C@@H]2COC[C@]2(COc2cccnc2)C1	-0.182
Cc1cccc(C(=O)N2C[C@@H]3C(CC(=O)N4CCCC4)[C@@H]3C2)n1 (some centres undefined)	1.82
COc1ccc(C2c3c(n[nH]c3C)N=C3COC(=O)C32)cc1OC (centres undefined)	7.98
